Tested on: MS2 coat protein
Assay: apparent Kd, MS2 coat protein; higher = weaker binding; RNA-MaP array; FMN 200 µM where present
How it was run: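 On Illumina sequencing-chip clusters, designs were transcribed by stalled E. coli RNA polymerase and titrated with SNAP-549-labelled MS2 coat protein (0.7 or 1.5 nM, doubling to 3 µM), without and then with constant ligand, in 100 mM Tris-HCl pH 7.5, 80 mM KCl, 4 mM MgCl2, BSA, DTT, yeast tRNA and Tween-20. Apparent Kd is the median of filtered per-cluster curve fits to green signal normalised to red-channel RNA signal and control-cluster median Fmax.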

[1] = designed as: OFF switch for flavin mononucleotide, no ligand
[2] = ligand present: flavin mononucleotide, designed as: OFF switch for flavin mononucleotide
[3] = designed as: ON switch for flavin mononucleotide, no ligand
[4] = ligand present: flavin mononucleotide, designed as: ON switch for flavin mononucleotide

GCCAAUACCGAGGAUAUCCUGAAGCACAUAUCUGGAGAAGGCGGUACAUGAGGAUCACCCAUGUGCUCGUGAGA
apparent Kd [1]: 21.6 nM | apparent Kd [2]: 33 nM

GCCAGGGAUUCAGGAUAUAUUAGCCGAGGCCGCGUAGAAGGGAAAUCCUGACAUGAGGAUCACCCAUGUCGACCCGCCUUCCUC
apparent Kd [3]: 28.5 nM | apparent Kd [4]: 29.2 nM

GCCAGUUAUGUAGGAUAUGCGAAGCGAGCCUGAGCAGAAGGACAUGAGGAUCACCCAUGUAUUGCGGUUUGAGUACUGAUCGCU
apparent Kd [1]: 27.9 nM | apparent Kd [2]: 107 nM

GCCAGUUAUGUAGGAUAUGCGAGGCGAGCCUGAGCAGAAGGACAUGAGGAUCACCCAUGUAUUGCGGUUUAAGUUCAGAUCGCU
apparent Kd [1]: 17.6 nM | apparent Kd [2]: 23.4 nM

GCCAUCGCAUGAGGAUAUAAUCGGGUUUCCCGUUUAGAAGGCAUGUCAUAAGACAUGAGGAUCACCCAUGUAGUUAAGAUGGCA
apparent Kd [3]: 471 nM | apparent Kd [4]: 27 nM

GCCAUCGCAUGAGGAUAUGGCACCGGUUCGGUGCCAGAAGGCAUGUCAAAUGACAUGAGGAUCACCCAUGUAGUUAAGAUGGCA
apparent Kd [3]: 215 nM | apparent Kd [4]: 14.7 nM

GCCAUCGCAUGAGGAUAUGGCACCGUUUCGGUGCCAGAAGGCAUGUCAUAAGACAUGAGGAUCACCCAUGUGGUUAAGAUGGCA
apparent Kd [3]: 865 nM | apparent Kd [4]: 50.9 nM

GCCAUCGCGUGAGGAUAUGCUCCGGUUUCCGGAGCAGAAGGCAUGUCAUAAGACAUGAGGAUCACCCAUGUAGUUAAGAUGGCA
apparent Kd [3]: 238 nM | apparent Kd [4]: 9.79 nM

GCCCGGCAUACAUGAGGAUCACCCAUGUCAGAAAGGGUAAUCAGAAGGUACUAUUAGAGAAAGAGUAAGGAUAUGAAGCCGGGC
apparent Kd [3]: 599 nM | apparent Kd [4]: 134 nM

GCCGAAAAUGUGAGGAUAUACCUAUGGAUACAUAGGUAGAAGGCACAUGAGGAUCACCCAUGUUCCUCAUCGGC
apparent Kd [1]: 114 nM | apparent Kd [2]: 435 nM

GCCGAAAGUGUGAGGAUAUACCUAUGGAUACAUAGGUAGAAGGCACAUGAGGAUCACCCAUGUUCCUAAACGGC
apparent Kd [1]: 80.2 nM | apparent Kd [2]: 421 nM

GCCGAUUAAGUCAGGAUAUACCUAUGGAUACAUAGGUAGAAGGGACAUGAGGAUCACCCAUGUUCCUCAGCGGC
apparent Kd [1]: 16.6 nM | apparent Kd [2]: 50.2 nM

GCCGAUUAAGUGAGGAUAUACCUAUGGAUACAUAGGUAGAAGGUACAUGAGGAUCACCCAUGUUCCUCAUCGGC
apparent Kd [1]: 10 nM | apparent Kd [2]: 12.2 nM

GCCGCCCGAUCUGGCUUUUGGGCUAGAAGGGCAUAUGUGGUUCAGGACAUGAGGAUCACCCAUGUGCAGGAUAUAGCCCACCGC
apparent Kd [1]: 25.1 nM | apparent Kd [2]: 53 nM

GCCGGGUAGGCAGGAUAUCCUCGCGCAAACACAUGAGGAUCACCCAUGUACACAAAACGUGAUAUGGAGAAGGGCUGACCCGCA
apparent Kd [3]: 33.9 nM | apparent Kd [4]: 5.84 nM

GCCGGUUACACAGGAUAUCCCAUGUCGACGGCGACAUGAGGAUCACCCAUGUCCUGGACGGGUUAGGAGAAGGGUGUAAAAUGC
apparent Kd [3]: 110 nM | apparent Kd [4]: 51.8 nM

GCCGUAAAUGUGAGGAUAUACCUAUGGAAACAUAGGUAGAAGGCACAUGAGGAUCACCCAUGUCCUUAAUCGGC
apparent Kd [1]: 447 nM | apparent Kd [2]: 406 nM

GCCGUGUUAGGAUAUUAAAGACCUGCGCCGAGCGCAGGAAGUAAGAAGGAACAUGAGGAUCACCCAUGUGUCCG
apparent Kd [1]: 18.1 nM | apparent Kd [2]: 16.1 nM

GCCUCACAUGAGGAUCACCCAUGUCAGGAUAUACCCAUCCGGCGCAAUUGCAGCCGUAGUAGAAGGGACAUGCA
apparent Kd [1]: 21.2 nM | apparent Kd [2]: 45.8 nM

GCCUCACAUGAGGAUCACCCAUGUCAGGAUAUCUAACGCGAGGUGCAGGCACUUCGUGAGAGAAGGGACGUCAA
apparent Kd [1]: 20.3 nM | apparent Kd [2]: 34.4 nM

GCCUGCCGUGGCACGGUAGCACCGGAGGAUAUCCGCGUCGGUCAUGACAUGAGGAUCACCCAUGUGGAGAAGGCUGGUUUGUCC
apparent Kd [1]: 10.8 nM | apparent Kd [2]: 21.2 nM

GCCUGCUGGCGAGGAUAUUCUGUGCGGUUUCGGCUCGUGUCUGUUACAUGAGGAUCACCCAUGUGGGAGAAGGUGUCUGUGGCC
apparent Kd [1]: 7.76 nM | apparent Kd [2]: 7.28 nM

GCGAAUUAGUGAGGAUAUACAUAAUUUAAAACUGUAGAAGGCACAAUCCUCAAGACAUGAGGAUCACCCAUGUGAUAUUAAGCU
apparent Kd [1]: 46 nM | apparent Kd [2]: 158 nM

GCGAGGACGGCAGGAUAUUGACAUGAGGAUCACCCAUGUAUUUGGGAGUGUUCACUGAAUUCUUACGAGAAGGGCCGUCCACGC
apparent Kd [1]: 312 nM | apparent Kd [2]: 261 nM

GCGAUUUUGUAAGGAUAUACACCAGUUUCAAGUGUAGAAGGUACUUACAUGAGGAUCACCCAUGUAUACUUGGAUAAUAGUCGC
apparent Kd [3]: 17.4 nM | apparent Kd [4]: 17.5 nM

GCGAUUUUGUAAGGAUAUACACGAGUUUCAAGUGUAGAAGGUACUUACAUGAGGAUCACCCAUGUAUACUUGGAUAAUAGUCGU
apparent Kd [3]: 29.2 nM | apparent Kd [4]: 23.5 nM

GCGAUUUUGUAAGGAUAUACUCGAGUUUUAAGAGUAGAAGGUACUUACAUGAGGAUCACCCAUGUCUAACGUAAUACUAGUCGC
apparent Kd [3]: 10.3 nM | apparent Kd [4]: 9.24 nM
